Screening data from PubChem BioAssay.
Compounds with a hit are over-represented: about 1.9% of the library has one in this group of screens.
Rev-erbA mod: modulators of human Rev-erb alpha DNA binding; 0.79% of 370,000 active; Rev-erbα–FITC-DNA binding, fluorescence polarization, 90 min; P20393; activity, % at 10 µM;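 active = activity above about 14%, limit read from the data; passing the limit was not always enough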
Target sequence (P20393 whole entry, looked up): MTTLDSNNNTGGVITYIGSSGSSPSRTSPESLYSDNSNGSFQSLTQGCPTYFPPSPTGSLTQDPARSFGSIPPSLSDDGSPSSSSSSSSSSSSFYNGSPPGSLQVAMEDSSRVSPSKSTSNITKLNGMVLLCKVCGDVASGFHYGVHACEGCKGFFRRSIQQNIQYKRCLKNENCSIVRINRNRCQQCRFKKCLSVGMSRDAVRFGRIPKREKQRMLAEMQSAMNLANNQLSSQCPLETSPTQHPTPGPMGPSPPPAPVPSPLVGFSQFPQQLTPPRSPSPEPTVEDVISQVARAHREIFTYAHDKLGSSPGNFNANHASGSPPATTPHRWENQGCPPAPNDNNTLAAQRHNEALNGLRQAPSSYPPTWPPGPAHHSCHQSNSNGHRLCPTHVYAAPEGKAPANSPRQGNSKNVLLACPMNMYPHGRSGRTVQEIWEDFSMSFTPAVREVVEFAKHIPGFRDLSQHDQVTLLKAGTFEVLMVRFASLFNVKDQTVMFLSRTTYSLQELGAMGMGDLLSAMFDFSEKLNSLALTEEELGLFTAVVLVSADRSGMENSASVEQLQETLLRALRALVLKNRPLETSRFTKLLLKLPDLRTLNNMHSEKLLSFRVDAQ
CR mimetic SO: yeast age-related superoxide inhibition as caloric restriction mimetic. S. cerevisiae aged cells, superoxide DHE fluorescence; stronger effect = lower value. superoxide response (% of plate mean), % at 10 µM. 0.18% of 330,000 active. AID 2690;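 active = superoxide response under a set limit, about three screen SD below normal, cut at about 65% in these data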;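 also: yeast aged for seven days with compound at 30 °C before DHE staining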
UCH37 inh: human UCH37 deubiquitinating enzyme inhibition. AID 588478. purified proteasome/UCH37, Ub-AMC cleavage fluorescence. 0.33% of 330,000 active. inhibition, % (concentration not given with the values). Q9Y5K5;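 active = mean inhibition over replicate wells above about 20%, limit read from the data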
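System: Proteasome-associated human UCH37 deubiquitinase; Input: 0.15 nM proteasome in added enzyme buffer; Also added: Ub-AMC substrate from 1 µM stock; Incubation: 30 min compound-proteasome preincubation then 25 min substrate reaction, room temperature; Detection: fluorescence, ex 355 nm, em 460 nm; Read-out: % inhibition of Ub-AMC cleavage fluorescence; Benchmarks: no-proteasome and no-compound wells.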
PG9 Ab binder: PG9 antibody binding by small molecule; TR-FRET gp120-PG9 antibody binding; 0.43% of 360,000 active; inhibition, % at 6.7 µM; in the data active = inhibition above about 8.5%
Rce1 inh: yeast Ras-converting enzyme inhibition; Q03530; yeast membranes, quenched prenylated peptide cleavage fluorescence; calls only; 0.27% of 290,000 active;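 active = fall in fluorescence gain of 50% or more versus controls, with final raw signal at or below 3038400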
beta cell repl: induces beta-cell replication in MIN6 cells; proliferation, % at 10 µM; 0.29% of 330,000 active; MIN6 cells proliferation, ATPlite luminescence, 48 h; cells starved in 0.2% serum; 100% = growth in 10% serum;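 active = compounds whose signal lies at least 3.5 SD above the mean of all wells on their plate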
PG9 binder conf: PG9 antibody binding, confirmed; 90% of 1,500 active; TR-FRET PG9 antibody binding, biochemical; inhibition, % at 6.7 µM; shares compounds with PG9 Ab binder; in the data active = inhibition above about 9%
PGV04 counter: binds control antibody PGV04 in PG9 binder counter-screen; shares compounds with PG9 Ab binder; TR-FRET PGV04 antibody-gp120 binding, biochemical; inhibition, % at 6.7 µM; 95% of 1,500 active; AID 651604; in the data active = inhibition above about 9.5%
PG9 bind DR: PG9 antibody binding, dose response; IC50, µM; 95 tested, under 10 active; shares compounds with PG9 Ab binder; AID 651848; TR-FRET PG9 antibody-gp120 binding inhibition; in the data active = IC50 below about 10 µM
PGV04 binding DR: counter-screen for PG9 binders: binding to control antibody PGV04; shares compounds with PG9 Ab binder; TR-FRET binding to control antibody PGV04; IC50, µM; 20% of 95 active; AID 651937
PG126 binding DR: binds control antibody PG126 in PG9 counter-screen. 20% of 95 active. TR-FRET binding to antibody PG126, counterscreen. IC50, µM. shares compounds with PG9 Ab binder
A number is an active result; – = inactive; · = no result given. Rule as the data show it, unless noted: active = IC50 below about 9 µM; inactive = the rest.

SMILES	Rev-erbA mod	CR mimetic SO	UCH37 inh	PG9 Ab binder	Rce1 inh	beta cell repl	PG9 binder conf	PGV04 counter	others
COc1ccc(Cl)cc1S(=O)(=O)N1CCC(C(=O)NCCC2=CCCCC2)CC1	–	–	–	–	–	–	·	·
NC(=O)c1nn(-c2ccccc2)nc1NC(=O)Cn1nnc(-c2ccccc2)n1	–	–	–	8.6	–	–	18.4	19.4
COc1ccc(CC(C)=NNC(=O)c2c[nH]c3ccccc23)cc1OC	·	·	–	·	·	·	·	·
Cc1nn(-c2ccccc2)c(Cl)c1C=NNC(=O)c1cncc(Br)c1	·	·	–	·	·	·	·	·
CSc1nc(-c2ccccc2)c(C#N)c(=O)[nH]1	–	–	–	14.8	–	–	22.5	34.7
S=c1nc[nH]c2c1[nH]c1ccc(Cl)cc12	–	–	–	34	–	–	15	17
CSc1nc(N)nc(SCC(=O)c2ccc(C)cc2)c1C#N	–	–	–	23	–	–	27	35
O=[N+]([O-])c1ccc(NN=Cc2ccc(OCc3cccc4ccccc34)cc2)nc1	·	·	–	·	·	·	·	·
COc1ccc(-c2cn3c(C)c(C(=O)Nc4cc(NC(C)=O)ccc4OC)sc3n2)cc1	–	–	–	12	–	–	9.8	31
C#CCNC(=O)C1=C[C@H](C2CCCCC2)C[C@H](OCc2ccc(CO)cc2)O1	–	–	–	–	–	–	·	·
COc1cc2c(cc1OC)/C(=C/C(=O)c1ccccc1)NCC2	–	–	–	–	–	–	·	·
C=CCOc1cccc(C2C(C(=O)c3cc4ccccc4o3)=C(O)C(=O)N2c2cc(C)on2)c1 (stereo not given)	–	–	–	17	–	–	22	35
CCc1nnc2sc(-c3cc(-c4ccccc4)nc4ccccc34)nn12	–	–	–	8.6	–	–	–	10
CCCCCC(=O)NN=C(C)c1ccc(N2CCCCC2)cc1	·	·	–	·	·	·	·	·
Cc1cc(C(=O)NN=C2CC(=O)CC(C)(C)C2)c(C)n1-c1ccc(F)cc1	·	·	–	·	·	·	·	·
C/C(C=NNc1nc(N2CCCCC2)nc(N2CCCCC2)n1)=C/c1ccccc1	·	·	–	·	·	·	·	·
CCSc1nc(-c2ccccc2)c(C#N)c(=O)[nH]1	–	–	–	9.5	–	–	14.6	21.4
CC(C)(C)OC(=O)N[C@@H](C(=O)OC(C)(C)C)c1ccc2ccccc2c1	–	–	–	–	·	–	·	·
O=C(Nc1ccc(Br)cc1)c1ccc2ncsc2c1	–	–	–	–	–	–	·	·
Cc1cc(SCCC(=O)O)nc2c(C)cccc12	–	–	–	11	–	–	14	18
O=C(Nc1ccccc1)c1ccc(COc2ccccc2)cc1	–	–	–	13	–	–	12	16
CCN(CC)CCCN1C(=O)C(O)=C(C(=O)c2cc3cccc(OC)c3o2)C1c1ccncc1 (stereo not given)	–	–	–	15	–	–	26	37
O=c1[nH]c(SCc2nc3ccccc3n2Cc2ccccc2)nc2ccccc12	–	–	–	13	–	–	24	30
Cc1nn(C)cc1CN(C)C(=O)c1cc(-c2ccccc2)nc2ccc(Br)cc12	–	–	·	13	–	–	21	26
COc1ccc(O)c(C=c2sc3nc4cc(C)c(C)cc4n3c2=O)c1	·	·	–	·	·	·	·	·
SMILES	Rev-erbA mod	CR mimetic SO	UCH37 inh	PG9 Ab binder	Rce1 inh	beta cell repl	PG9 binder conf	PGV04 counter	others
CCOc1ccc(/C(O)=C2/C(=O)C(=O)N(c3ccccn3)C2c2ccc(F)cc2)c(C)c1 (stereo not given)	–	–	–	10	–	–	18	24
CCC(=O)c1cn(CC(=O)Nc2ccc(C)cc2)c2ccccc12	–	–	–	11	–	–	13	18
C=CCOc1ccc(C=NO)cc1Cl	·	·	–	·	·	·	·	·
COc1ccc(C=NNC(=O)c2cc(C)n(-c3ccccc3)c2C)cc1OC	·	·	–	·	·	·	·	·
COc1c(Br)cc(Br)cc1C=NNC(=O)c1ccncc1	·	·	–	·	·	·	·	·
CC=NNC(=O)CNC(=O)CNC(=O)c1ccccc1	·	·	–	·	·	·	·	·
CC(C)CN(C(=O)c1ccco1)c1nc2ccccc2s1	–	–	–	–	–	–	·	·
CCC(Sc1nc(-c2ccccc2)c(C#N)c(=O)[nH]1)C(=O)Nc1cc(C)on1 (stereo not given)	–	–	–	28.2	–	–	35.5	44.9
CCOC(=O)c1cc(CC)sc1N=Cc1c(O)ccc2ccccc12	·	·	–	·	·	·	·	·
Cc1ccc(S(=O)(=O)N2CCCCC2)cc1C(=O)N1CCCC1	–	–	–	–	–	–	·	·
COC(CN(C(=O)CCl)C(C(=O)NC1CCCCC1)c1ccc(Cl)cc1)OC (stereo not given)	–	–	–	–	–	–	·	·
COC(=O)c1cc(-c2ccc(Br)cc2)c2c(=O)[nH]c(=O)n(C)c2n1	–	–	–	20	–	–	29	16	PG9 bind DR=–;PGV04 binding DR=–;PG126 binding DR=–
CCOc1cccc(NC(=O)CSc2nc(C)c3c(c2C#N)CCCC3)c1	–	–	–	12	–	–	16	29
Cc1ccccc1NC(=O)Nc1nc2ccc(S(C)(=O)=O)cc2s1	–	–	–	11	–	–	12	28
CC(=O)c1cc2c(cc1N/C(=N/S(=O)(=O)c1ccc(C)cc1)c1ccccc1)OCO2	–	–	–	–	–	–	·	·
Cc1cc(=O)oc2cc(NC(=O)C3COc4ccccc4O3)ccc12 (stereo not given)	–	–	–	16	–	–	39	33	PG9 bind DR=–;PGV04 binding DR=–;PG126 binding DR=–
COc1ccc(-n2c(=O)[nH]cc(C(=O)Nc3ccc4c(c3)OCCO4)c2=O)cc1OC	–	–	–	–	–	–	·	·
O=C(COC(=O)c1ccccc1NC(=O)c1ccco1)Nc1ccc2c(c1)OCO2	–	–	–	11	–	–	9.2	12
Cc1ccc(-c2c(C(=O)NN=Cc3cccc(Cl)c3)nnn2-c2nonc2N)cc1	·	·	–	·	·	·	·	·
O=C(CSc1n[nH]c(=O)[nH]c1=O)NN=Cc1ccccc1O	·	·	–	·	·	·	·	·
COc1ccccc1NC(C)=O	–	–	–	12	–	–	–	–
COc1ccc(Br)cc1C=NNc1cccc(C(=O)O)c1	·	·	–	·	·	·	·	·
